Results: ChEMBL document CHEMBL5244228, “Novel linked butanolide dimer compounds increase adiponectin production during adipogenesis in human mesenchymal stem cells through peroxisome proliferator-activated receptor γ modulation” (Eur J Med Chem, 2020)
Activity calls are given as the source filed them. The rule behind the calls is not given here.

Tests used:
[1] = biological target: T1, Peroxisome proliferator-activated receptor alpha (Homo sapiens) (UniProt Q07869); experiment: Displacement of Fluormone Pan-PPAR Green from GST-tagged human PPAR-alpha ligand binding domain at 10 uM by LanthaScreen TR-FRET competitive binding assay
T1 sequence (whole entry): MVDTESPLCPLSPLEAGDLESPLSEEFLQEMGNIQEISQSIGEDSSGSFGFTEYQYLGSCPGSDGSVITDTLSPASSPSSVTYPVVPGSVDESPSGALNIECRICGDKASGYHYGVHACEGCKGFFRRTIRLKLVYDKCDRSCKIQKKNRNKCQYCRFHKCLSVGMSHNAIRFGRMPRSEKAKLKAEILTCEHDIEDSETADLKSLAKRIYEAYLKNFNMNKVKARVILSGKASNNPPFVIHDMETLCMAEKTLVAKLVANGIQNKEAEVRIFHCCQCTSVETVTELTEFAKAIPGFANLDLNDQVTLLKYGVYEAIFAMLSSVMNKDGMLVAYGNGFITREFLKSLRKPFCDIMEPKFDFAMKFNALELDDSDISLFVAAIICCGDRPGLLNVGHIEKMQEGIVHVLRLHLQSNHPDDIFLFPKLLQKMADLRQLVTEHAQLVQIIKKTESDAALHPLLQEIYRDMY
In short: (§1)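 TR-FRET competitive binding run with a LanthaScreen kit, following a previously described protocol; values read on a plate reader.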

[2] = biological target: T2, Peroxisome proliferator-activated receptor delta (Homo sapiens) (UniProt Q03181); experiment: Displacement of Fluormone Pan-PPAR Green from GST-tagged human PPAR-delta ligand binding domain at 10 uM by LanthaScreen TR-FRET competitive binding assay; in short: as §1
T2 sequence (whole entry): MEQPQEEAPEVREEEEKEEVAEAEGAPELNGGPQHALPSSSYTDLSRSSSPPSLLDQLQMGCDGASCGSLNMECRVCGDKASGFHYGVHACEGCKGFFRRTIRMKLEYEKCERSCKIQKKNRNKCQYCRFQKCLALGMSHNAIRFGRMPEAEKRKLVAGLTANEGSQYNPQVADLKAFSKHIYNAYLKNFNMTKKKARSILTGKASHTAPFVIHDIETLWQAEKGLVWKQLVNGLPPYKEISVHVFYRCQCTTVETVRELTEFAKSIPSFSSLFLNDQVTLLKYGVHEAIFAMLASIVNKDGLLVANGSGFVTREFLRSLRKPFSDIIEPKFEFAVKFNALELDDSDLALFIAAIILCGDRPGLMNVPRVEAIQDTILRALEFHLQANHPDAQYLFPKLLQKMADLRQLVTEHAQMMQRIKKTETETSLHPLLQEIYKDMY

[3] = biological target: T3, Peroxisome proliferator-activated receptor gamma (Homo sapiens) (UniProt P37231); experiment: Displacement of Fluormone Pan-PPAR Green from GST-tagged human PPAR-gamma ligand binding domain at 10 uM by LanthaScreen TR-FRET competitive binding assay; in short: as §1
T3 sequence (whole entry): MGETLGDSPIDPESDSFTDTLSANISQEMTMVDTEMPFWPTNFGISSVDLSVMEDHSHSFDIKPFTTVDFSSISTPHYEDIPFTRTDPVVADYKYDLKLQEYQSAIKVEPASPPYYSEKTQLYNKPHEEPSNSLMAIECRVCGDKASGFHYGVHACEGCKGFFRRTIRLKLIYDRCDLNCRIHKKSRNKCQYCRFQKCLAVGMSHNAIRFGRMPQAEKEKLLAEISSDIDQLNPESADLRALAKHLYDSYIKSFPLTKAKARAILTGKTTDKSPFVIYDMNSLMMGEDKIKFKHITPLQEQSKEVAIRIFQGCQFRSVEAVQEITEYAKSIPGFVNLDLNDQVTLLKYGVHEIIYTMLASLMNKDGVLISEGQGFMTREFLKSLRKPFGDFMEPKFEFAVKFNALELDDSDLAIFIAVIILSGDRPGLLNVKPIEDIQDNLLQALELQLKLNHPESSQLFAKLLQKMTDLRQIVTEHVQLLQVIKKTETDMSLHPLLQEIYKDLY

[4] = biological target: T4, Peroxisome proliferator-activated receptor gamma (Homo sapiens, UniProt P37231); experiment: Displacement of [3H]rosiglitazone from human PPAR-gamma incubated for 1 day by radioligand binding assay
T4 sequence (P37231 whole entry): T3 sequence (whole entry)

[5] = biological target: T4, Peroxisome proliferator-activated receptor gamma; experiment: Agonist activity at PPAR-gamma in human BMMSC cells assessed as induction of adiponectin production in presence of IDX adipogenic induction medium and measured on day 5 by ELISA; format: cell-based
[6] = biological target: T3, Peroxisome proliferator-activated receptor gamma (Homo sapiens); experiment: Partial agonist activity at PPAR-gamma in human BMMSC cells assessed as inhibition of pioglitazone-induced adiponectin production at 1 to 10 uM in presence of IDX adipogenic induction medium and pioglitazone and measured on day 5 by ELISA; format: cell-based; details: filed as partial agonist, dose 1-10 µM, time 5.0 day
In short: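 Human bone marrow MSCs grown in DMEM (1 g/L glucose), 10% FBS, 1% pen-strep. Adipogenesis induced in DMEM (4.5 g/L glucose), 10% FBS, insulin, dexamethasone, IBMX, with compounds co-added alongside pioglitazone. Supernatants collected on day 5; adiponectin quantified by ELISA. Mean ± SD, n = 3.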

[7] = biological target: T3, Peroxisome proliferator-activated receptor gamma (Homo sapiens); experiment: Displacement of [3H]rosiglitazone from human PPAR-gamma at 30 uM incubated for 1 day by radioligand binding assay; details: filed as agonist

Activity [1] | Activity [2] | Activity ([3]; filed as agonist) | Ki [4] | EC50 [5] | Activity ([3]; filed as partial agonist) | Activity [6] | Activity [7] | SMILES
inactive | inactive | Active |  |  |  |  |  | CCCCCCCCCC/C=C1/C(=O)O[C@@H](C)[C@H]1O
inactive | inactive | Active | 1.9 µM | > 30 µM |  |  |  | CCCCCCCCCCCCC/C=C1/C(=O)O[C@@H](C)[C@@H]1O
inactive | inactive |  | 9.2 µM | > 30 µM | Active | Dose-Dependent Effect |  | CCCCCCCCCCCCC/C=C1/C(=O)O[C@@H](C)[C@H]1O
inactive | inactive | Active |  |  |  |  |  | CCCCCCCCC/C=C1/C(=O)O[C@@H](C)[C@H]1O
inactive | inactive | Active |  |  |  |  |  | CCCCCCCCCCCC/C=C1/C(=O)O[C@@H](C)[C@H]1O
inactive | inactive | Active |  |  |  |  |  | CCCCCCCCCCC/C=C1/C(=O)O[C@@H](C)[C@H]1O
inactive | inactive | Active |  |  |  |  |  | CCCCC/C=C1/C(=O)O[C@@H](C)[C@H]1O
inactive | inactive | Active | > 30 µM | 25.3 µM |  |  | 48.5% | CCC/C=C1/C(=O)O[C@@H](C)[C@H]1O
inactive | inactive | Active | 22 µM | 19 µM |  |  |  | CCCC=C1C(=O)O[C@@H](C)[C@@H]1O
inactive | inactive | Active |  |  |  |  |  | CCCCC/C=C1/C(=O)O[C@@H](C)[C@@H]1O
inactive | inactive | Active |  |  |  |  |  | CCCCCCCC/C=C1/C(=O)O[C@@H](C)[C@H]1O
inactive | inactive | Active |  |  |  |  |  | CCCCCCC/C=C1/C(=O)O[C@@H](C)[C@H]1O
